One test concerns Canis familiaris. In words: Dose causing a 50% increase of coronary blood flow in anesthetized dogs relative to the flow increase caused by injection of 1 microg of nifedipine (100%) after intracoronary administration. It counts as functional, Canis lupus familiaris, Coronary artery. In a few lines: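 Anesthetized dogs; compound dissolved in 30% DMF, diluted with saline, injected into the coronary artery. Perfusion pressure and systemic blood pressure measured by pressure transducers.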
Take `CCCn1nc(N[C@@H]2c3cc(C#N)ccc3OC(COC)(COC)[C@H]2O)ccc1=O`: the ED50 worked out at 1.5 µg.

For the molecule `COCC1(COC)Oc2ccc(C#N)cc2[C@@H](Nc2ccc(=O)n(-c3ccc([N+](=O)[O-])cc3)n2)[C@@H]1O`, the ED50 is over 30 µg. Same read-out and setting: with `COCC1(COC)Oc2ccc(Br)cc2[C@@H](Nc2ccc(=O)n(C)n2)[C@@H]1O` the figure was 2.3 µg; with `COCC1(COC)Oc2ccc(C#N)cc2[C@@H](NC(=O)c2cccnc2)[C@@H]1O`, 14 µg; with `COCC1(COC)Oc2ccc(C#N)cc2[C@@H](Nc2ccc(=O)n(CC(F)(F)F)n2)[C@@H]1O`, 6.4 µg. Consider `COCC1(COC)Oc2ccc(C#N)cc2[C@@H](Nc2ccc(=S)n(C)n2)[C@@H]1O`, for which the ED50 was 24 µg. `COCC1(COC)Oc2ccc(C#N)cc2[C@@H](NC(=O)Nc2ccccc2)[C@@H]1O`: the ED50 is over 30 µg. The same measure, in the same setting: the same measure for `COCC1(COC)Oc2ccc(C#N)cc2[C@@H](N=C(NC#N)c2ccccc2)[C@@H]1O`: 5.4 µg; for `COCC1(COC)Oc2ccc(C#N)cc2[C@@H](N=C(C)NC#N)[C@@H]1O`: 6 µg; for `COCC1(COC)Oc2ccc(C#N)cc2[C@@H](Oc2ccc(=O)n(C)n2)[C@@H]1O`: 6.4 µg.

As to `COCC1(COC)Oc2ccc(C#N)cc2[C@@H](Nc2ccc(=O)n(CCC(=O)OC)n2)[C@@H]1O`, the ED50 came to 2.3 µg. The same measure, in the same setting: with `COCC1(COC)Oc2ccc(C#N)cc2[C@@H](Nc2ccc(=O)n(CC(=O)O)n2)[C@@H]1O` the figure was over 30 µg.

With `COCC1(COC)Oc2ccc([N+](=O)[O-])cc2[C@@H](N=C(NC#N)c2cccnc2)[C@@H]1O`, the ED50 is 4.4 µg.

For `CC1(C)Oc2ccc(C#N)cc2[C@@H](N=C(NC#N)c2cccnc2)[C@@H]1O`, the ED50 stood at 1.3 µg. Molecule `C=CCn1nc(N[C@@H]2c3cc(C#N)ccc3OC(COC)(COC)[C@H]2O)ccc1=O` yielded an ED50 of 1.2 µg. Still for that read-out and setting: with `COCC1(COC)Oc2ccc(C#N)cc2[C@@H](Nc2ccc(O)nn2)[C@@H]1O` the figure was 6.2 µg. For `COCC1(COC)Oc2ccc(C#N)cc2[C@@H](Nc2ccc(=O)n(C)n2)[C@@H]1O`, the ED50 was found to be 0.58 µg.

On to `COCC1(COC)Oc2ccc(Br)cc2[C@@H](N=C(NC#N)c2cccnc2)[C@@H]1O`, for which the ED50 was determined as 20 µg. Still for that read-out and setting: with `COCC1(COC)Oc2ccc(C#N)cc2[C@@H](Nc2ccc(=O)n(Cc3ccccc3)n2)[C@@H]1O` the figure was 28 µg.

Molecule `CCOCC1(COCC)Oc2ccc(C#N)cc2[C@@H](N=C(NC#N)c2cccnc2)[C@@H]1O` showed an ED50 of over 30 µg. Regarding `COCC1(COC)Oc2ccc(C#N)cc2[C@@H](Nc2ccc(=O)n(CCSC)n2)[C@@H]1O`, the ED50 amounted to 3.3 µg. Same read-out and setting: the same measure for `COCC1(COC)Oc2ccc([N+](=O)[O-])cc2[C@@H](Nc2ccc(=O)n(C)n2)[C@@H]1O`: 1.1 µg; for `COCC1(COC)Oc2ccc(C#N)cc2[C@@H](Nc2ccc(=O)n(CC#N)n2)[C@@H]1O`: 5 µg. Molecule `COCC1(COC)Oc2ccc(C#N)cc2[C@@H](N=C(NC#N)c2cccnc2)[C@@H]1O` displayed an ED50 of 14 µg. For the molecule `COCC1(C)Oc2ccc(C#N)cc2[C@@H](N=C(NC#N)c2cccnc2)[C@@H]1O` (stereo partly drawn), the ED50 stood at 17 µg. Still for that read-out and setting: the same measure for `COCC1(COC)Oc2ccc(C#N)cc2[C@@H](Nc2ccc(=O)n(CCF)n2)[C@@H]1O`: 1.8 µg; for `CCn1nc(N[C@@H]2c3cc(C#N)ccc3OC(COC)(COC)[C@H]2O)ccc1=O`: 0.57 µg. Still for that read-out and setting: the same measure for `COCC1(COC)Oc2ccc(C#N)cc2[C@@H](Nc2ccc(=O)n(C(C)C)n2)[C@@H]1O`: 1.3 µg; for `COCC1(COC)Oc2ccc(C#N)cc2[C@@H](Nc2ccc(=O)n(CC(=O)OC)n2)[C@@H]1O`: 17 µg.

The molecule `CC1(COc2ccccc2)Oc2ccc(C#N)cc2[C@@H](N=C(NC#N)c2cccnc2)[C@@H]1O` (stereo partly drawn) registered an ED50 of over 30 µg. `CCCCCCCn1nc(N[C@@H]2c3cc(C#N)ccc3OC(COC)(COC)[C@H]2O)ccc1=O` showed an ED50 of 13 µg. Consider `COCCn1nc(N[C@@H]2c3cc(C#N)ccc3OC(COC)(COC)[C@H]2O)ccc1=O`, for which the ED50 is 4.1 µg. The same measure, in the same setting: the same measure for `COCC1(COC)Oc2ccc(C#N)cc2[C@@H](Nc2ccc(=O)n(CC3CC3)n2)[C@@H]1O`: 1.5 µg; for `CCCC1(C)Oc2ccc(C#N)cc2[C@@H](N=C(NC#N)c2cccnc2)[C@@H]1O` (stereo partly drawn): 20 µg; for `N#CNC(=N[C@@H]1c2cc(C#N)ccc2OC2(COCOC2)[C@H]1O)c1cccnc1`: over 30 µg. On the same count and under the same terms, the same measure for `COCC1(COC)Oc2ccc(C#N)cc2[C@@H](Nc2ccc(=O)n(CC[N+](=O)[O-])n2)[C@@H]1O`: 1.6 µg; for `COCC1(COC)Oc2ccc(C#N)cc2[C@@H](N=C(NC#N)Nc2ccccc2)[C@@H]1O`: over 30 µg.

The species entered for another test is Sus scrofa. In words: Vasorelaxant effect on KCl-Induced contraction of porcine coronary artery. It counts as functional.
As a reminder, the IC50 is the concentration at which inhibition is half-maximal. Higher therefore signals weaker potency in that assay. The molecule `O=C(NCCO[N+](=O)[O-])c1cccnc1` [NICORANDIL] came in with an IC50 of 3200 nM.

`CC1(C)Oc2ccc(C#N)cc2[C@@H](N2CCCC2=O)[C@@H]1O` [LEVCROMAKALIM] returned an IC50 of 360 nM. For the molecule `COC(=O)C1=C(C)NC(C)=C(C(=O)OC)C1c1ccccc1[N+](=O)[O-]` [NIFEDIPINE], inhibition was half-maximal at 3.6 nM (IC50).

The species named for a further test is Rattus norvegicus. In words: Vasorelaxant effect on KCl-Induced contraction of rat aorta. The class given is functional. Summed up:
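Isolated strips in Krebs-Henseleit solution, 37 °C, gassed with 95% O2/5% CO2, under 1 g resting load; isometric tension recorded. Strips contracted with 30 or 40 mM KCl. Cumulative concentration-relaxation curves; mean IC50 taken as concentration giving 50% relaxation of the KCl-induced contraction.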
Turning to `O=C(NCCO[N+](=O)[O-])c1cccnc1` [NICORANDIL], the IC50 was 13000 nM. `COCC1(COC)Oc2ccc(C#N)cc2[C@@H](Nc2ccc(=O)n(C)n2)[C@@H]1O` displayed an IC50 of 300 nM.

Regarding `CC1(C)Oc2ccc(C#N)cc2[C@@H](N2CCCC2=O)[C@@H]1O` [LEVCROMAKALIM], the IC50 stood at 290 nM. In the case of `COC(=O)C1=C(C)NC(C)=C(C(=O)OC)C1c1ccccc1[N+](=O)[O-]` [NIFEDIPINE], 3.6 nM corresponded to half-maximal inhibition (IC50).

Test system in a further test: not listed separately
In words: Vasorelaxant effect on KCl-Induced contraction of porcine coronary artery vs rat aorta. It counts as functional. In a few lines:
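Isolated porcine coronary artery and rat aortic strips in organ bath, Krebs-Henseleit solution, 37 °C, gassed 95% O2/5% CO2; isometric tension under 1 g resting load. Strips contracted with 30 or 40 mM KCl. Mean IC50 (50% relaxation of KCl-induced contraction) from concentration-relaxation curves in each tissue.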
For the molecule `CC1(C)Oc2ccc(C#N)cc2[C@@H](N2CCCC2=O)[C@@H]1O` [LEVCROMAKALIM], the Ratio is 0.81. Turning to `COC(=O)C1=C(C)NC(C)=C(C(=O)OC)C1c1ccccc1[N+](=O)[O-]` [NIFEDIPINE], the Ratio was determined as 1.

Test system in another test: not listed separately
The experiment in a line: Ratio of vasorelaxant effect on KCl-Induced contraction of rat aorta to that of porcine coronary artery. It counts as functional.
As to `O=C(NCCO[N+](=O)[O-])c1cccnc1` [NICORANDIL], the Ratio stood at 4.06. Same read-out and setting: with `COCC1(COC)Oc2ccc(C#N)cc2[C@@H](Nc2ccc(=O)n(C)n2)[C@@H]1O` the figure was 2.73.

Values taken from ChEMBL document CHEMBL1129648, “Synthesis and selective coronary vasodilatory activity of 3,4-dihydro-2,2-bis(methoxymethyl)-2H-1-benzopyran-3-ol derivatives: novel potassium channel openers” (J Med Chem, 1996).
